We go through two molecules from PMC7944986 (Journal for Immunotherapy of Cancer, 2021).

“Also recorded” adds a separate entry of the source.

Holding throughout (assay type): in vivo, human
A short description of series [1]: Durvalumab immunogenicity. Conditions: durvalumab 1500 mg Q4W in combination with galunisertib.
Series [2] relates to patients with recurrent or refractory metastatic pancreatic cancer. The experiment in a line: Dose finding, modified 3+3. The conditions noted are these: co-administered with durvalumab 1500 mg Q4W; days 1–14 of a 28-day cycle. The method in brief:
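Oral galunisertib was given on days 1–14 in escalating cohorts of 50 mg once daily, then 50, 80 or 150 mg twice daily, with durvalumab infused IV over 60 min. Cohorts of three expanded to six after one DLT in cycle 1 (28 days). DLT criteria: grade 4 haematological AE, febrile neutropenia, grade 3–4 irAE or non-haematological AE, <75% planned dose, or >2-week delay. MTD: DLT in <2 of six; otherwise RP2D = maximum study dose.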

Series [3] is described as follows: Steady-state galunisertib plasma pharmacokinetics. The conditions noted are these: for AUC / Cmax: human, plasma, oral, geometric mean (CV %), steady state; for AUC: AUC(0-tau).

With durvalumab, in series [1], the “Anti-drug antibodies against durvalumab” value is reported as “No anti-drug antibodies against durvalumab were detected; also recorded: immunogenicity was not observed”.
As a reminder, the AUC is concentration integrated over time. What is called Cmax is the highest concentration seen after dosing. Take `Cc1cccc(-c2nn3c(c2-c2ccnc4ccc(C(N)=O)cc24)CCC3)n1` [Galunisertib, galunisertib]: the “Recommended phase II dose (RP2D) of galunisertib” value in series [2] was determined as 150 mg two times per day. Further, the “Time to maximum plasma concentration (mean concentration versus time profiles)” value in series [3] (galunisertib 50, 80, and 150 mg two times per day) is not above 4 h. Besides, the AUC in series [3] (tau=12 hours, galunisertib 50 mg two times per day + durvalumab 1500 mg Q4W) was found to be 0.813 µg·h/mL; in series [3] (tau=12 hours, galunisertib 80 mg two times per day + durvalumab 1500 mg Q4W), 3.15 µg·h/mL; in series [3] (tau=12 hours, galunisertib 150 mg two times per day + durvalumab 1500 mg Q4W), 6.12 µg·h/mL; in series [3] (tau=24 hours, galunisertib 50 mg one time per day + durvalumab 1500 mg Q4W), 1.63 µg·h/mL. Further, the results for the Cmax in series [3] (galunisertib 50 mg one time per day + durvalumab 1500 mg Q4W), in series [3] (galunisertib 80 mg two times per day + durvalumab 1500 mg Q4W) and in series [3] (galunisertib 150 mg two times per day + durvalumab 1500 mg Q4W) were 0.424 µg/mL, 0.612 µg/mL and 1.07 µg/mL, respectively.
